Assays:
[1] = biological target: T1, Beta-galactoside alpha-2,6-sialyltransferase 1 (Homo sapiens) (UniProt P15907); experiment: Inhibition of recombinant human ST6Gal-1 (44 to 406 residues) assessed as ratio of CMP-Neu5Ac Km to compound Ki […] by UV/RP-HPLC method
T1 sequence (whole entry): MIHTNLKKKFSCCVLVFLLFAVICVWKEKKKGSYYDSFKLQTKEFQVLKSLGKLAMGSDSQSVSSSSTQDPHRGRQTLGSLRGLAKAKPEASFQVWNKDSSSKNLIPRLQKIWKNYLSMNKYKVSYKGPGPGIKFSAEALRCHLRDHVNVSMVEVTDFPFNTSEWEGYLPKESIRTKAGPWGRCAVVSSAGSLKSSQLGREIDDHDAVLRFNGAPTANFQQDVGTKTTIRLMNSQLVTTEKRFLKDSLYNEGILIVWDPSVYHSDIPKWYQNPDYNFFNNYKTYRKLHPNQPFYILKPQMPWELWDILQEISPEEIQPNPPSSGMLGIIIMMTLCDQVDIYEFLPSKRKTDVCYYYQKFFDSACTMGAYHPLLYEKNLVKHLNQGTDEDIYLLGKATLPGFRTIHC

[2] = biological target: T1, Beta-galactoside alpha-2,6-sialyltransferase 1 (Homo sapiens); experiment: Inhibition of recombinant human N-terminal His-tagged ST6Gal-1 (44 to 406 residues) at 1 uM using CMP-Neu5Ac as substrate […] by UV/RP-HPLC method
Procedure, shortened: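 hST6Gal-I (aa 44-406), 80 ng per reaction, in pH 6.5 Mes buffer with 2 mM MnCl2 and 0.5% Triton X-100. Inhibitor at 1 µM with CMP-Neu5Ac (250 µM stock) and p-nitrophenyl LacNAc acceptor (5 mM stock), 37 °C, 30 min. Quenched by water and 95 °C for 2 min. Product read by RP-HPLC at 300 nm; donor consumption kept below 15%. Duplicates averaged.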

[3] = biological target: T2, Beta-galactoside alpha-2,6-sialyltransferase 1 (Homo sapiens, UniProt P15907); experiment: Inhibition of recombinant human N-terminal His-tagged ST6Gal-1 (44 to 406 residues) using CMP-Neu5Ac as substrate […] by UV/RP-HPLC method
T2 sequence (P15907 whole entry): T1 sequence (whole entry)

SMILES | Ratio [1] | inhibition [2] | Ki [3]
Nc1ccn([C@@H]2O[C@H](COP(=O)(O)OC(C(=O)N3CCCC3)P(=O)(O)O)[C@@H](O)[C@H]2O)c(=O)n1 (stereo in doubt; 5c-S) [listing 1 of 2 here] | 694 | 77% | –
Nc1ccn([C@@H]2O[C@H](COP(=O)(O)O[C@@H](c3cccc(Oc4ccccc4)c3)P(=O)(O)O)[C@@H](O)[C@H]2O)c(=O)n1 | 2190 | 87.6% | 19 nM
Nc1ccn([C@@H]2O[C@H](COP(=O)(O)OC(c3ccccc3)P(=O)(O)O)[C@@H](O)[C@H]2O)c(=O)n1 (stereo in doubt; 2h) [listing 1 of 2 here] | – | – | 200 nM
Nc1ccn([C@@H]2O[C@H](COP(=O)(O)OC(CN3C(=O)c4ccccc4C3=O)P(=O)(O)O)[C@@H](O)[C@H]2O)c(=O)n1 (stereo in doubt; 5f-s) | – | 34.5% | –
Nc1ccn([C@@H]2O[C@H](COP(=O)(O)OC(CNC(=O)c3ccccc3)P(=O)(O)O)[C@@H](O)[C@H]2O)c(=O)n1 (stereo in doubt; 5a-l) [listing 1 of 2 here] | 239 | 61.7% | –
Nc1ccn([C@@H]2O[C@H](COP(=O)(O)OC(c3ccccc3)P(=O)(O)O)[C@@H](O)[C@H]2O)c(=O)n1 (stereo in doubt; 2l) [listing 1 of 2 here] | – | – | 1000 nM
Nc1ccn([C@@H]2O[C@H](COP(=O)(O)OC(C(=O)Nc3ccccc3)P(=O)(O)O)[C@@H](O)[C@H]2O)c(=O)n1 (stereo in doubt; 5b-s) [listing 2 of 2 here] | 393 | 69.7% | –
CC(=O)NC[C@@H]1CCC(OP(=O)(O)OC[C@H]2O[C@@H](n3ccc(N)nc3=O)[C@H](O)[C@@H]2O)(P(=O)(O)O)[C@H]1OCc1ccccc1 (stereo in doubt; 4-h) | 1490 | – | –
Nc1ccn([C@@H]2O[C@H](COP(=O)(O)OC(C(=O)N3CCCCC3)P(=O)(O)O)[C@@H](O)[C@H]2O)c(=O)n1 (stereo in doubt; 5d-l) [listing 1 of 2 here] | 925 | 80.3% | –
Nc1ccn([C@@H]2O[C@H](COP(=O)(O)OC(c3ccccc3)P(=O)(O)O)[C@@H](O)[C@H]2O)c(=O)n1 (stereo in doubt; 2h) [listing 2 of 2 here] | 230 | – | –
Nc1ccn([C@@H]2O[C@H](COP(=O)(O)OC(C(=O)N3CCCCC3)P(=O)(O)O)[C@@H](O)[C@H]2O)c(=O)n1 (stereo in doubt; 5d-l) [listing 2 of 2 here] | – | – | 45 nM
Nc1ccn([C@@H]2O[C@H](COP(=O)(O)OC(CN3C(=O)CCC3=O)P(=O)(O)O)[C@@H](O)[C@H]2O)c(=O)n1 (stereo in doubt; 5e-s) [listing 2 of 2 here] | 186 | 58.8% | –
Nc1ccn([C@@H]2O[C@H](COP(=O)(O)OC(C3CCCC3)P(=O)(O)O)[C@@H](O)[C@H]2O)c(=O)n1 (some centres undefined) | 7.1 | – | –
CC(=O)N[C@H]1[C@H](Oc2ccccc2)OC(C(OP(=O)(O)OC[C@H]2O[C@@H](n3ccc(N)nc3=O)[C@H](O)[C@@H]2O)P(=O)(O)O)=C[C@@H]1O (stereo in doubt; 1-l) [listing 2 of 2 here] | – | – | 690 nM
Nc1ccn([C@@H]2O[C@H](COP(=O)(O)OC(c3ccccc3)P(=O)(O)O)[C@@H](O)[C@H]2O)c(=O)n1 (stereo in doubt; 2l) [listing 2 of 2 here] | 46 | – | –

Now from value to molecule:

Ratio [1] | inhibition [2] | Ki [3] | SMILES
252 | 65.7% | – | Nc1ccn([C@@H]2O[C@H](COP(=O)(O)OC(C(=O)N3CCCC3)P(=O)(O)O)[C@@H](O)[C@H]2O)c(=O)n1 (stereo in doubt; 5c-l) [listing 1 of 2 here]
– | – | 29 nM | CC(=O)N[C@H]1[C@H](Oc2ccccc2)OC(C(OP(=O)(O)OC[C@H]2O[C@@H](n3ccc(N)nc3=O)[C@H](O)[C@@H]2O)P(=O)(O)O)=C[C@@H]1O (stereo in doubt; 1-h) [listing 1 of 2 here]
– | – | 20 nM | Nc1ccn([C@@H]2O[C@H](COP(=O)(O)OC(C(=O)N3CCCCC3)P(=O)(O)O)[C@@H](O)[C@H]2O)c(=O)n1 (stereo in doubt; 5d-s) [listing 1 of 2 here]
– | – | 106 nM | Nc1ccn([C@@H]2O[C@H](COP(=O)(O)OC(C(=O)Nc3ccccc3)P(=O)(O)O)[C@@H](O)[C@H]2O)c(=O)n1 (stereo in doubt; 5b-s) [listing 1 of 2 here]
– | – | 60 nM | Nc1ccn([C@@H]2O[C@H](COP(=O)(O)OC(C(=O)N3CCCC3)P(=O)(O)O)[C@@H](O)[C@H]2O)c(=O)n1 (stereo in doubt; 5c-S) [listing 2 of 2 here]
87 | – | – | CC(=O)NC[C@@H]1CCC(OP(=O)(O)OC[C@H]2O[C@@H](n3ccc(N)nc3=O)[C@H](O)[C@@H]2O)(P(=O)(O)O)[C@H]1OCc1ccccc1 (stereo in doubt; 4-l)
2600 | 88.9% | – | Nc1ccn([C@@H]2O[C@H](COP(=O)(O)OC(CNC(=O)c3ccccc3)P(=O)(O)O)[C@@H](O)[C@H]2O)c(=O)n1 (stereo in doubt; 5a-s) [listing 1 of 2 here]
341 | 67.7% | – | Nc1ccn([C@@H]2O[C@H](COP(=O)(O)OC(C(=O)Nc3ccccc3)P(=O)(O)O)[C@@H](O)[C@H]2O)c(=O)n1 (stereo in doubt; 5b-l) [listing 1 of 2 here]
– | 15.1% | – | Nc1ccn([C@@H]2O[C@H](COP(=O)(O)OC(CN3C(=O)CCC3=O)P(=O)(O)O)[C@@H](O)[C@H]2O)c(=O)n1 (stereo in doubt; 5e-l)
1580 | – | – | CC(=O)N[C@H]1[C@H](Oc2ccccc2)OC(C(OP(=O)(O)OC[C@H]2O[C@@H](n3ccc(N)nc3=O)[C@H](O)[C@@H]2O)P(=O)(O)O)=C[C@@H]1O (stereo in doubt; 1-h) [listing 2 of 2 here]
– | – | 122 nM | Nc1ccn([C@@H]2O[C@H](COP(=O)(O)OC(C(=O)Nc3ccccc3)P(=O)(O)O)[C@@H](O)[C@H]2O)c(=O)n1 (stereo in doubt; 5b-l) [listing 2 of 2 here]
– | – | 224 nM | Nc1ccn([C@@H]2O[C@H](COP(=O)(O)OC(CN3C(=O)CCC3=O)P(=O)(O)O)[C@@H](O)[C@H]2O)c(=O)n1 (stereo in doubt; 5e-s) [listing 1 of 2 here]
– | 14.3% | – | Nc1ccn([C@@H]2O[C@H](COP(=O)(O)OC(CN3C(=O)c4ccccc4C3=O)P(=O)(O)O)[C@@H](O)[C@H]2O)c(=O)n1 (stereo in doubt; 5f-l)
– | – | 174 nM | Nc1ccn([C@@H]2O[C@H](COP(=O)(O)OC(CNC(=O)c3ccccc3)P(=O)(O)O)[C@@H](O)[C@H]2O)c(=O)n1 (stereo in doubt; 5a-l) [listing 2 of 2 here]
67 | – | – | CC(=O)N[C@H]1[C@H](Oc2ccccc2)OC(C(OP(=O)(O)OC[C@H]2O[C@@H](n3ccc(N)nc3=O)[C@H](O)[C@@H]2O)P(=O)(O)O)=C[C@@H]1O (stereo in doubt; 1-l) [listing 1 of 2 here]
2080 | 86.3% | – | Nc1ccn([C@@H]2O[C@H](COP(=O)(O)OC(C(=O)N3CCCCC3)P(=O)(O)O)[C@@H](O)[C@H]2O)c(=O)n1 (stereo in doubt; 5d-s) [listing 2 of 2 here]
– | – | 165 nM | Nc1ccn([C@@H]2O[C@H](COP(=O)(O)OC(C(=O)N3CCCC3)P(=O)(O)O)[C@@H](O)[C@H]2O)c(=O)n1 (stereo in doubt; 5c-l) [listing 2 of 2 here]
– | – | 16 nM | Nc1ccn([C@@H]2O[C@H](COP(=O)(O)OC(CNC(=O)c3ccccc3)P(=O)(O)O)[C@@H](O)[C@H]2O)c(=O)n1 (stereo in doubt; 5a-s) [listing 2 of 2 here]
